Tests used:
[1] = system: HCT-116; experiment: Cytotoxicity against human HCT116 cells assessed as growth inhibition after 72 hrs by WST-1 assay; assay type: functional, cell-based; conditions: HCT-116, 72 h
[2] = Apparent volume of distribution in NMRI mouse at 50 mg/kg, iv; assay type: ADME, organism-based; design: dose 50 mg/kg, route intravenous; conditions: in vivo, read-out: Vz
In short: (§1)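 Mouse PK after a single i.v. dose. Plasma proteins were precipitated with acetonitrile containing internal standard (3:1 v/v). Samples were analysed by UPLC-MS/MS on a C18 column at 40°C with an acetonitrile–0.05% formic acid gradient, using positive electrospray MRM. Parameters were derived by non-compartmental analysis.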

[3] = Clearance in NMRI mouse at 50 mg/kg, iv; assay type: ADME, organism-based; design: dose 50 mg/kg, route intravenous; conditions: in vivo; in short: as §1
[4] = Cmax in NMRI mouse at 50 mg/kg, iv; assay type: ADME, organism-based; design: dose 50 mg/kg, route intravenous; conditions: in vivo; in short: as §1
[5] = Toxicity in ip dosed NMRI mouse assessed as blood cell count administered as bid for 5 days; assay type: organism-based; conditions: in vivo
[6] = system: HCT-116; experiment: Cytotoxicity against APO866-resistant human HCT116 cells assessed as growth inhibition after 72 hrs by WST-1 assay; assay type: functional, cell-based; conditions: HCT-116, 72 h
[7] = AUC in NMRI mouse at 50 mg/kg, iv; assay type: ADME, organism-based; design: dose 50 mg/kg, route intravenous; conditions: plasma; in short: as §1
[8] = system: MCF7; experiment: Cytotoxicity against human MCF-7 cells assessed as growth inhibition after 72 hrs by WST-1 assay; assay type: functional, cell-based; conditions: MCF7, 72 h
[9] = Toxicity in ip dosed NMRI mouse assessed as body weight loss administered as bid for 5 days; assay type: organism-based; conditions: in vivo
[10] = system: A2780; experiment: Cytotoxicity against human A2780 cells assessed as growth inhibition after 72 hrs by WST-1 assay; assay type: functional, cell-based; conditions: A2780, 72 h
[11] = system: HCT-116; experiment: Resistance factor, ratio of IC50 for APO866-resistant human HCT116 cells to IC50 for human HCT116 cells; assay type: functional
[12] = Half life in NMRI mouse at 50 mg/kg, iv; assay type: ADME, organism-based; design: dose 50 mg/kg, route intravenous; conditions: in vivo; in short: as §1
[13] = Tmax in NMRI mouse at 50 mg/kg, iv; assay type: ADME, organism-based; design: dose 50 mg/kg, route intravenous; conditions: in vivo; in short: as §1
[14] = molecular target: Nicotinamide phosphoribosyltransferase (Homo sapiens, UniProt P43490); experiment: Inhibition of NAMPT in human HepG2 cells using [14C]-nicotinamide/PRPP as substrate assessed as formation of [14C]-nicotinamide mononucleotide after 1 hr by liquid scintillation counting analysis; assay type: cell-based
[15] = system: Plasma; experiment: Metabolic stability in mouse plasma assessed as compound hydrolysis; assay type: ADME, cell-free

Nicotinamide phosphoribosyltransferase, sequence (P43490 whole entry): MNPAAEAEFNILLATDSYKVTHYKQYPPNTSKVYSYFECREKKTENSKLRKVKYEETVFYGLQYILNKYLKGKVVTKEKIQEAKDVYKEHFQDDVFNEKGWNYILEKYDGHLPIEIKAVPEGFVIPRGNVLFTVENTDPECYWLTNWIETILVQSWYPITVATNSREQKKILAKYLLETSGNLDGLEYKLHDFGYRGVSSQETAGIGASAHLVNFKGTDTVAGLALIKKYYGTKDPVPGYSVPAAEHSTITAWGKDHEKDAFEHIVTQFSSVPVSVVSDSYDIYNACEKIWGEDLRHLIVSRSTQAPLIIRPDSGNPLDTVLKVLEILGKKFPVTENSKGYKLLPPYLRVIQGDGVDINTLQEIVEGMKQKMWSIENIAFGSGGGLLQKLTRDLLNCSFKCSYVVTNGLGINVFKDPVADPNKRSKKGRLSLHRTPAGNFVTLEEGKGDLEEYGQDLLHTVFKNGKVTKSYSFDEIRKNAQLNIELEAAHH

| Structure (SMILES) | IC50 [8] | IC50 [10] | further results |
| --- | --- | --- | --- |
| O=C1C(=O)C(Nc2ccncc2)C1NCCCCCCS(=O)(=O)N(OCCN1CCOCC1)C1CCCCC1 (centres undefined) | 9 nM | 0.49 nM | IC50 [1]: 39 nM; Vd [2]: 1.2 L/kg; clearance [3]: 66.6 mL/min/kg; Cmax [4]: 33500 ng/mL; MTD at 120 h [5]: < 10 mg/kg; IC50 [6]: > 5000 nM; AUC [7]: 12500 ng·h/mL; MTD at 120 h [9]: < 10 mg/kg; Ratio IC50 [11]: 128; half-life [12]: 12.6 min; Tmax [13]: 4.98 min |
| O=C1C(=O)C(Nc2ccncc2)C1NCCCCCS(=O)(=O)N(OCCN1CCOCC1)C1CCCCC1 (centres undefined) | 35.8 nM | 0.57 nM | IC50 [14]: 49.6 nM |
| N#C/N=C(\NCCCCCCC(=O)N(OCCN1CCOCC1)C1CCCCC1)Nc1ccncc1 | 0.42 nM | 0.1 nM | IC50 [14]: 0.2 nM |
| N#CN=C(NCCCCCCOc1ccc(Cl)cc1)Nc1ccncc1 [CHS-828] | 1.6 nM | 0.56 nM |  |
| O=C(NCCCCCS(=O)(=O)N(OCCN1CCOCC1)C1CCCC1)NCc1cccnc1 | 7 nM | 2.7 nM |  |
| N#C/N=C(\NCCCCCCCC(=O)N(Cc1ccccc1)OCCN1CCOCC1)Nc1ccncc1 |  | 0.01 nM | IC50 [14]: 4.4 nM |
| N#CNC(=Nc1ccncc1)NCCCCCCS(=O)(=O)NOCC1CCCCC1 | 3.4 nM | 0.16 nM | IC50 [14]: 2.4 nM |
| N#C/N=C(\NCCCCC[C@H](Cc1ccccc1)C(=O)NOC1CCCCC1)Nc1ccncc1 | 1.7 nM | 0.22 nM | Stability [15]: Unstable |
| O=C(NCCCCCS(=O)(=O)N(OCCN1CCOCC1)C1CCC1)NCc1cccnc1 | 49 nM | 13 nM |  |
| N#C/N=C(\NCCCCCCS(=O)(=O)N(OCCN1CCOCC1)C1CCC1)Nc1ccncc1 | 0.007 nM | 0.049 nM |  |
| N#C/N=C(\NCCCCCCS(=O)(=O)N(OCCN1CCOCC1)C1CCCCC1)Nc1cccnc1 | 2.9 nM | 0.51 nM |  |
| O=C(NCCCCCCS(=O)(=O)N(OCCN1CCOCC1)C1CCC1)NCc1cccnc1 | 11 nM | 2.2 nM |  |
| N#C/N=C(\NCCCCCS(=O)(=O)N(OCCN1CCOCC1)C1CCCC1)Nc1ccncc1 | 0.041 nM | 0.022 nM |  |
| N#C/N=C(\NCCCCCS(=O)(=O)N(OCCN1CCOCC1)C1CCCCC1)Nc1ccncc1 | 0.036 nM | 0.011 nM |  |
| O=C(NCCCCCCCS(=O)(=O)N(OCCN1CCOCC1)C1CCCCC1)Nc1ccncc1 | 7.4 nM | 1.8 nM |  |
| N#C/N=C(\NCCCCCCS(=O)(=O)N(OCCN1CCOCC1)C1CCCC1)Nc1ccncc1 |  | 0.0041 nM |  |
| O=C1C(=O)C(Nc2ccncc2)C1NCCCCCS(=O)(=O)N(OCCN1CCOCC1)C1CCCC1 (centres undefined) | 46.3 nM | 0.38 nM |  |
| N#C/N=C(\NCCCCCCS(=O)(=O)N(CCCN1CCOCC1)C1CCCCC1)Nc1ccncc1 | 0.11 nM | 0.16 nM | IC50 [14]: 2.4 nM |
| O=C1C(=O)C(Nc2ccncc2)C1NCCCCCCC(=O)N(Cc1ccccc1)OCCN1CCOCC1 (centres undefined) | 12.3 nM | 0.29 nM |  |
| O=C(NCCCCCCS(=O)(=O)N(CCCN1CCOCC1)C1CCC1)NCc1cccnc1 | 8.7 nM | 1.7 nM |  |
| O=C1C(=O)C(Nc2ccncc2)C1NCCCCCCS(=O)(=O)N(OCCN1CCOCC1)C1CCCC1 (centres undefined) | 13.7 nM | 0.59 nM |  |
| N#C/N=C(\NCCCCCC(=O)N(Cc1ccccc1)OCCN1CCOCC1)Nc1ccncc1 | 0.021 nM | 0.081 nM |  |
| O=C(NCCCCCCS(=O)(=O)N(CCN1CCOCC1)CC1CCCCC1)Nc1ccncc1 | 1.4 nM | 0.56 nM | IC50 [14]: 133 nM |
| O=C1C(=O)C(Nc2ccncc2)C1NCCCCCCS(=O)(=O)N(CCN1CCOCC1)OCC1CCCCC1 (centres undefined) | 10.8 nM | 0.73 nM |  |
